Screens deposited in PubChem by several laboratories.
PP1 counter = counter-screen for PP5 inhibitors: inhibitors of human PP1-alpha; P62136; purified PP1alpha, OMFP fluorescence; inhibition, % at 6.7 µM; actives 0.9% (n = 320,000); AID 2235;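 active = inhibition above the mean inhibition of all tested compounds plus 3 SD, computed separately for each screening campaign, cut at about 15% in these data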
HIF activator = HIF pathway transcriptional activation. activation, % at 7.5 µM (by protocol). U2OS HRE-luciferase reporter, luminescence; normalized: DMSO 0%, desferrioxamine 100%. AID 1910. actives 0.32% (n = 300,000);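 active = mean activation of at least 10% of the iron chelator positive control signal, with at least half of replicates also reaching 10%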
HCV NS3 hel inh = HCV NS3 helicase inhibition. NS3 helicase DNA unwinding, Cy5 molecular beacon fluorescence. inhibition, % at 10.9 µM. actives 0.56% (n = 290,000). AID 1800;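 active = inhibition above the mean of all tested compounds plus 3 SD, set per campaign, cut at about 35% in these data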
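Control set: DMSO versus 110 µM thioflavine S; Material: NS3 helicase fragment of HCV; Measured by: Cy5 fluorescence at 0 and 60 min, beacon hairpin quenching; Read-out basis: percent inhibition from t60/t0 fluorescence ratio; Times: reaction time 60 min, 25 °C; Repeats: single replicate; Compound dosing: single dose, 10.9 µM nominal final, DMSO 0.8% final.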
DNA FID counter = counter-screen for HCV NS3 helicase inhibitors: DNA intercalator displacement; AID 1845; inhibition, % at 7.9 µM; DNA fluorescent intercalator displacement, fluorescence; actives 0.17% (n = 290,000); in the data active = inhibition above about 37%;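 note: higher means more ethidium bromide displaced from hairpin DNA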
PP5 inh = blocks human protein phosphatase 5 activity. P53041. purified PP5c, OMFP substrate fluorescence. inhibition, % at 6.7 µM. actives 0.18% (n = 320,000). AID 1987;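 active = inhibition above the campaign's mean inhibition across all tested compounds plus 3 SD, cut at about 9.5% in these data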
Target sequence (P53041 whole entry, looked up): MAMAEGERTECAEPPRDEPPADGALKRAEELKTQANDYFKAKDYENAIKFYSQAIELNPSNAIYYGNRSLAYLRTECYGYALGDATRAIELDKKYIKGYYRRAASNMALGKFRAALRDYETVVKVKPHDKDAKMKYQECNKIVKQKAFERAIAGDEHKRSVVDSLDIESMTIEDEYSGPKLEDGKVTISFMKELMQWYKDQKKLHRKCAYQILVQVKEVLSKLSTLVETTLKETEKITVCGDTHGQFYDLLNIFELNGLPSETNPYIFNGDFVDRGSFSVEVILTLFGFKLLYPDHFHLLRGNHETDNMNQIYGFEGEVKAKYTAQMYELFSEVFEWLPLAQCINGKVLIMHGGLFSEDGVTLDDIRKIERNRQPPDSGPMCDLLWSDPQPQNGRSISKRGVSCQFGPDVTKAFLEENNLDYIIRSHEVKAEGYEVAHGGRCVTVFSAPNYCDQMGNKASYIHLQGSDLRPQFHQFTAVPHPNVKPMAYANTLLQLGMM
Each line names hits and unclear results; the compound was inactive in the other large screens. In the library only some 1.9% were active in any assay of this set; here they are far more common.

O=C1NCCN(Cc2ccoc2)C1CC(=O)N(CCO)Cc1ccccc1 (stereo not given)	none
CC(C)(C)c1ccc(Cn2nnc3c(=O)[nH]c(C4CCCN(C(=O)Cc5cccs5)C4)nc32)cc1 (stereo not given)	none
CCn1nc(C(=O)Nc2cc(Cl)ccc2-n2cncn2)c2ccccc2c1=O	none (no result: HCV NS3 hel inh, DNA FID counter)
O=C1NC(=O)/C(=C/c2ccc(OS(=O)(=O)c3ccc(F)cc3F)cc2)N1	HIF activator 41
C#CCOCCOCCOCCNc1nc(N2CCN(C(=O)[C@H]([C@@H](C)CC)n3cc([C@@H](N)CO)nn3)CC2)nc(N2CCN(C(=O)[C@H](Cc3ccc(O)cc3)n3cc([C@@H](N)CC(C)C)nn3)CC2)n1	DNA FID counter 41.1
C#CCOCCOCCOCCNc1nc(N2CCN(C(=O)[C@H]([C@@H](C)CC)n3cc([C@@H](N)Cc4ccc(O)cc4)nn3)CC2)nc(N2CCN(C(=O)[C@H](Cc3ccc(O)cc3)n3cc([C@@H](N)C(C)CC)nn3)CC2)n1 (stereo not given in full)	DNA FID counter 44.5
O=C(NCCc1csc(-c2cccc(F)c2)n1)c1ccco1	HIF activator 16.0
COc1ccc(NC(=O)C2CC(=O)N(CCc3ccc(F)cc3)C2)c(OC)c1 (stereo not given)	none
N#C/C(=C/c1cn(-c2ccccc2)nc1-c1cccc(S(=O)(=O)N2CCCC2)c1)C(=O)NCc1ccco1	PP1 counter 15.8
CC(C)(C)c1ccc(Cn2nnc3c(=O)[nH]c(C4CCCN(C(=O)c5cccs5)C4)nc32)cc1 (stereo not given)	PP1 counter 15.6
CCCC(C)NC(=O)CN1C(=O)NC2(CCc3ccccc32)C1=O (stereo not given)	HIF activator 40
CCN(CCO)c1nc(NCc2ccccc2)c2cnn(C)c2n1	none
CC(=O)Nc1ccc2cc3ccc(NC(C)=O)cc3nc2c1	DNA FID counter 55.9
Cc1cccnc1NC(=O)c1ccc2c(c1)OCCO2	none (no result: HCV NS3 hel inh, DNA FID counter)
Cc1ccc(OCc2n[nH]c(=S)n2-c2ccc(Cl)cc2)cc1	none
CCOC(=O)C1CCN(C(=O)C2CCCN(c3ncnc4c3nc3n4CCCCC3)C2)CC1 (stereo not given)	HIF activator 400.3
C#CCOCCOCCOCCNc1nc(N2CCN(C(=O)[C@H]([C@@H](C)CC)n3cc([C@@H](N)Cc4ccc(O)cc4)nn3)CC2)nc(N2CCN(C(=O)[C@H]([C@@H](C)CC)n3cc([C@@H](N)CC(C)C)nn3)CC2)n1	DNA FID counter 47.4
Cc1nn(Cc2ccccc2)c(Cl)c1C(=O)OCC#N	none
O=c1cc(O)c2c(=O)n(Cc3ccccc3)c3ccccc3c2o1	PP1 counter 28.9
Cc1ccc(C2=NN=C(NC(=O)CSc3nnc4c5ccccc5n(C)c4n3)SC2)cc1	PP1 counter 21.8, HCV NS3 hel inh 52.6
O=C(NC1CCCCC1)c1nn2c(C(F)(F)F)cc(-c3ccco3)nc2c1Br	none
CCN1CCCC(OC(=O)c2cc(-c3ccc(C)cc3)nc3ccccc23)C1 (stereo not given)	DNA FID counter 38.5
COc1ccc(/C=N/N2CCN(c3ccccc3OC)CC2)cc1OC	none
CC(=O)NC(c1cccs1)c1cc(Cl)c2ccccc2c1O (stereo not given)	none (no result: HIF activator, HCV NS3 hel inh, DNA FID counter)
O=C(c1ccc(Cl)c(S(=O)(=O)N2CCOCC2)c1)N(c1ccccn1)C1CCCCC1	none
CCOC(=O)c1cc2sccc2n1CC(=O)Nc1ccc(OC)cc1	HIF activator 36.0
CN(Cc1ccccc1)C(=O)c1nn2cccnc2c1Cl	none (no result: HIF activator)
O=C(Nc1ncccc1O)c1ccc2c(c1)OCO2	HIF activator 9.7 (no result: HCV NS3 hel inh, DNA FID counter)
Cc1ccc(S(=O)(=O)Nc2ccccc2C(=O)Nc2nc(-c3ccc(F)cc3)cs2)cc1	PP1 counter 16.7
O=C(CC1CCCC1)Nc1ccc2c(c1)CCC2	HCV NS3 hel inh 39
Cc1ccc(C(=O)n2c(-c3ccccc3)cnc2SCC(=O)Nc2ccc(C)cc2C)cc1	none
CCN(CC)S(=O)(=O)c1ccc2c(c1)nc(CCC(=O)Nc1ccc3c(c1)OCO3)n2CC	PP1 counter 15
CN1CCN(S(=O)(=O)c2ccc(N(C)Cc3cccc(F)c3)nc2)CC1	none (no result: HIF activator, HCV NS3 hel inh, DNA FID counter)
CC1CCCN(S(=O)(=O)c2ccc(NC(=O)[C@@H]3CCCN3C(=O)c3cccs3)cc2)C1 (stereo not given in full)	none (no result: HIF activator, HCV NS3 hel inh, DNA FID counter)
c1ccc(Cc2nnc(-c3ccccc3)o2)cc1	HIF activator 9.7
Cc1ccc(S(=O)(=O)N(CC(=O)NCC2CCCO2)Cc2ccc(F)cc2)cc1 (stereo not given)	PP1 counter 15.3
COC(=O)N=Nc1c(O)[nH]c2ccc(Br)cc12	none
